Results published in ChEMBL document CHEMBL1127577, “Identification of tricyclic analogs related to ellagic acid as potent/selective tyrosine protein kinase inhibitors” (J Med Chem, 1994).
Where “and” joins values, the source holds several entries; their conditions need not be identical. Equal values may be shown once.

Key:
[1] = target: Proto-oncogene tyrosine-protein kinase Src (Homo sapiens, UniProt P12931); assay: Tested for in vitro inhibitory activity against tyrosine protein kinase pp60 c-src
Procedure, shortened: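 pp60c-src purified from human platelet membrane vesicles by anti-src immunoaffinity chromatography. Reaction stopped after 45 min with 5% phosphoric acid; nitrocellulose filter capture. Six inhibitor concentrations in triplicate; IC50 from mean of ≥2 determinations.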

[2] = target: cAMP-dependent protein kinase (PKA) (Homo sapiens, UniProt P22694+P17612+P22612); assay: In vitro inhibitory activity against protein kinase A; type: protein assay, unidentified
Procedure, shortened: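 PKA catalytic subunit, 0.8 unit/assay, with Kemptide (LRRASLG) at 10 µg/mL. Buffers and procedure as for the src assay: 50 mM HEPES pH 7.4, 0.015% Brij 35, 0.1 mM EDTA, [γ-32P]ATP transfer, phosphoric acid stop, filter capture. Six inhibitor concentrations in triplicate; IC50 from mean of ≥2 determinations.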

[3] = Reaction rate parameter value for phosphate with transfer with respect to ATP
Procedure, shortened: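 Platelet pp60c-src, same peptide-phosphorylation assay run at four ATP levels (5, 50, 400 µM, 2 mM), six inhibitor concentrations in triplicate at each. Apparent KM and Vmax shifts used to pick an inhibition model; data fitted for KM, Vmax and KI, with fit quality given as RMS. Values from a representative experiment with substrate-only controls.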

Proto-oncogene tyrosine-protein kinase Src, sequence (P12931 2-536 limits assumed): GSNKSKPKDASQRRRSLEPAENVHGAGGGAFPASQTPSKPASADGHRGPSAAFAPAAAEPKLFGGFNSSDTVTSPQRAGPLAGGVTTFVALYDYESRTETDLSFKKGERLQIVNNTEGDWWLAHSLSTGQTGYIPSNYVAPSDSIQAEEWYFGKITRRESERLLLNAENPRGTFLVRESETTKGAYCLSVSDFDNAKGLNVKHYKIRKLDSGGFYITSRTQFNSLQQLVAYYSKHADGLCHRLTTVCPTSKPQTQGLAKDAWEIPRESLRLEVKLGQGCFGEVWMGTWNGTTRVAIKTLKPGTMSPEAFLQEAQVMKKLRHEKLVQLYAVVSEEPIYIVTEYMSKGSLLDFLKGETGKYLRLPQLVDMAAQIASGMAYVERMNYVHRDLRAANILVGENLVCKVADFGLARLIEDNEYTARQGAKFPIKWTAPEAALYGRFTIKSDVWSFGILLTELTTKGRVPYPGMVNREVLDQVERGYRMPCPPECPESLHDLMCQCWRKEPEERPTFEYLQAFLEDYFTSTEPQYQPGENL

Compound | IC50 [1] [µM] | IC50 [2] [µM] | Ki [3] | Km [3]
Oc1cc2nc(O)c3c(O)c(O)ccc3c2cc1O | 0.9 | 92 | – | –
O=c1c2c(O)c(O)ccc2c2cc(O)c(O)cc2n1Cc1ccc([N+](=O)[O-])cc1 | 61 | 309 | – | –
Oc1cc2c3ccc(O)c(O)c3n(CCCc3ccccc3)c2cc1O | 0.5 | 0.5 | – | –
O=C(c1ccc2ccccc2c1)n1c2cc(O)c(O)cc2c2ccc(O)c(O)c21 | 0.5 | 1 | – | –
O=C(c1ccc(Br)cc1)n1c2cc(O)c(O)cc2c2ccc(O)c(O)c21 | 1.4 | 4.2 | – | –
O=S(=O)(Cc1ccccc1)n1c2cc(O)c(O)cc2c2ccc(O)c(O)c21 | 14 | 78 | – | –
CC(C)(C)c1ccc(C(=O)n2c3cc(O)c(O)cc3c3ccc(O)c(O)c32)cc1 | 0.7 | 50 | – | –
O=c1c2c(O)c(O)ccc2c2cc(O)c(O)cc2n1Cc1ccc(Cl)c(Cl)c1 | 197 | 410 | – | –
CS(=O)(=O)c1ccc(C(=O)n2c3cc(O)c(O)cc3c3c(Br)cc(O)c(O)c32)cc1 | 9 | 4 | – | –
CC(C)(C)c1ccc(C(=O)n2c3cc(O)c(O)cc3c3c(Br)cc(O)c(O)c32)cc1 | 12 | 40 | – | –
O=S(=O)(c1ccccc1)c1ccc(Cn2c3cc(O)c(O)cc3c3ccc(O)c(O)c32)cc1 | 0.6 | 317 | – | –
O=c1c2c(O)c(O)ccc2c2cc(O)c(O)cc2n1Cc1ccc(S(=O)(=O)c2ccccc2)cc1 | 7.2 | 634 | – | –
N#Cc1ccc(Cn2c3cc(O)c(O)cc3c3c(Br)cc(O)c(O)c32)cc1 | 0.9 | 6.6 | – | –
O=C(c1ccc(C(F)(F)F)cc1)n1c2cc(O)c(O)cc2c2c(Br)cc(O)c(O)c21 | 2 | 7 | – | –
Oc1cc2c3ccc(O)c(O)c3n(Cc3c(Cl)cccc3Cl)c2cc1O | 0.9 | 435 | – | –
CS(=O)(=O)c1ccc(C(=O)n2c3cc(O)c(O)cc3c3ccc(O)c(O)c32)cc1 | 0.4 | 40 | – | –

Compound | IC50 [1] [µM] | IC50 [2] [µM] | Ki [3] | Km [3]
Oc1cc2c3ccc(O)c(O)c3n(Cc3ccccc3)c2cc1O | 2 | 210 | – | –
O=C(c1ccccc1)n1c2cc(O)c(O)cc2c2ccc(O)c(O)c21 | 0.9 | 240 | – | –
O=c1oc2c(O)c(O)cc3c(=O)oc4c(O)c(O)cc1c4c23 [ELLAGIC ACID] | 0.3 | 0.6 | – | –
O=C(CCc1ccccc1)n1c2cc(O)c(O)cc2c2ccc(O)c(O)c21 | 0.4 | 2.3 | – | –
O=C(c1ccc(-c2ccccc2)cc1)n1c2cc(O)c(O)cc2c2ccc(O)c(O)c21 | 0.6 | 3.2 | – | –
N#Cc1ccc(Cn2c3cc(O)c(O)cc3c3ccc(O)c(O)c32)cc1 | 0.4 | 275 | – | –
Oc1cc2[nH]c3c(O)c(O)ccc3c2cc1O | 0.8 | 47 | – | –
O=[N+]([O-])c1ccc(S(=O)(=O)n2c3cc(O)c(O)cc3c3ccc(O)c(O)c32)cc1 | 12 | 168 | – | –
Oc1cc2c3ccc(O)c(O)c3n(Cc3ccc(Br)cc3)c2cc1O | 3.4 | 374 | – | –
O=C(c1ccc(C(F)(F)F)cc1)n1c2cc(O)c(O)cc2c2ccc(O)c(O)c21 | 0.7 | 10 | – | –
Oc1cc2[nH]c3c(O)c(O)cc(Br)c3c2cc1O | 0.6 | 17 | – | –
O=S(=O)(c1cc(Cl)ccc1Cl)n1c2cc(O)c(O)cc2c2ccc(O)c(O)c21 | 7.7 | 223 | – | –
O=C(c1cccc([N+](=O)[O-])c1)n1c2cc(O)c(O)cc2c2ccc(O)c(O)c21 | 0.6 | 1.5 | – | –
Oc1cc2c3ccc(O)c(O)c3n(Cc3ccc(C(F)(F)F)cc3)c2cc1O | 9 | 50 | – | –
O=S(=O)(c1ccccc1)n1c2cc(O)c(O)cc2c2ccc(O)c(O)c21 | 15 | 250 | – | –

Now from value to compound:

IC50 [1] [µM] | IC50 [2] [µM] | Ki [3] | Km [3] | Compound
1.5 | 58 | 1.06 µM and 0.53 µM | 68.1 µM and 29.2 µM | Oc1cc2[nH]c3cc(O)c(O)cc3c2cc1O
1 | > 800 | – | – | Oc1cc2nc(O)c3cc(O)c(O)cc3c2cc1O
5.4 | 390 | – | – | O=c1c2cc(O)c(O)cc2c2cc(O)c(O)cc2n1Cc1ccccc1
2 | 51 | – | – | O=c1c2cc(O)c(O)cc2c2cc(O)c(O)cc2n1Cc1ccc(S(=O)(=O)c2ccccc2)cc1
11 | 541 | – | – | CCn1c(=O)c2c(O)c(O)ccc2c2cc(O)c(O)cc21
24 | > 600 | – | – | O=S(=O)(c1ccccc1)n1c2cc(O)c(O)cc2c2cc(O)c(O)cc21
1.3 | 20 | – | – | O=c1c2cc(O)c(O)cc2c2cc(O)c(O)cc2n1Cc1ccc(Cl)c(Cl)c1
21 | 284 | – | – | O=c1c2c(O)c(O)ccc2c2cc(O)c(O)cc2n1Cc1ccccc1
1.7 | 23 | – | – | Cc1cccc(Cn2c3cc(O)c(O)cc3c3ccc(O)c(O)c32)c1
0.9 | 8.4 | – | – | O=c1c2cc(O)c(O)cc2c2cc(O)c(O)cc2n1Cc1ccc([N+](=O)[O-])cc1
7 | 115 | – | – | Oc1cc2c3cc(O)c(O)cc3n(Cc3ccccc3)c2cc1O
8 | 108 | – | – | Oc1cc2c3cc(O)c(O)cc3n(Cc3cccnc3)c2cc1O
4.1 | > 2000 | – | – | CCn1c(=O)c2cc(O)c(O)cc2c2cc(O)c(O)cc21
4 | 415 | – | – | O=C(c1ccccc1)n1c2cc(O)c(O)cc2c2cc(O)c(O)cc21
